Screening results deposited in PubChem BioAssay by Johns Hopkins Ion Channel Center.
Compounds with a hit are over-represented: about 2.9% of the library has one in this group of screens.
TRPC4 inh = blocks the mouse TRPC4 cation channel | Q9QUQ5 | HEK293 TRPC4beta/mu-opioid, DAMGO-evoked Fluo4 calcium flux; hits give low values | B-score at 10 µM | hit rate 0.39% among 300,000;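 active means B-score over 3 SD under the library average, no early fluorescence shift, positive overall ratio signal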
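Assay system: Stable TRPC4beta/mu-opioid receptor HEK293 cells | Reagent: DAMGO in two steps, submaximal then maximal | Compound dosing: Single concentration per test compound | Signal: Fluo4 Ca2+ flux fluorescence | Evaluation: Per-well B score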
TRPC6 act = mouse TRPC6 channel activation | B-score at 10 µM | HEK293-TRPC6 membrane potential dye fluorescence; hits give high values | Q61143 | hit rate 0.13% among 310,000 | AID 2550;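 active means B-score of the integrated fluorescence ratio above library mean plus 3 SD, and starting fluorescence ratio within library mean plus 5 SD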;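 further: higher score means more depolarization so channel activation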
Target sequence (Q61143 whole entry, looked up): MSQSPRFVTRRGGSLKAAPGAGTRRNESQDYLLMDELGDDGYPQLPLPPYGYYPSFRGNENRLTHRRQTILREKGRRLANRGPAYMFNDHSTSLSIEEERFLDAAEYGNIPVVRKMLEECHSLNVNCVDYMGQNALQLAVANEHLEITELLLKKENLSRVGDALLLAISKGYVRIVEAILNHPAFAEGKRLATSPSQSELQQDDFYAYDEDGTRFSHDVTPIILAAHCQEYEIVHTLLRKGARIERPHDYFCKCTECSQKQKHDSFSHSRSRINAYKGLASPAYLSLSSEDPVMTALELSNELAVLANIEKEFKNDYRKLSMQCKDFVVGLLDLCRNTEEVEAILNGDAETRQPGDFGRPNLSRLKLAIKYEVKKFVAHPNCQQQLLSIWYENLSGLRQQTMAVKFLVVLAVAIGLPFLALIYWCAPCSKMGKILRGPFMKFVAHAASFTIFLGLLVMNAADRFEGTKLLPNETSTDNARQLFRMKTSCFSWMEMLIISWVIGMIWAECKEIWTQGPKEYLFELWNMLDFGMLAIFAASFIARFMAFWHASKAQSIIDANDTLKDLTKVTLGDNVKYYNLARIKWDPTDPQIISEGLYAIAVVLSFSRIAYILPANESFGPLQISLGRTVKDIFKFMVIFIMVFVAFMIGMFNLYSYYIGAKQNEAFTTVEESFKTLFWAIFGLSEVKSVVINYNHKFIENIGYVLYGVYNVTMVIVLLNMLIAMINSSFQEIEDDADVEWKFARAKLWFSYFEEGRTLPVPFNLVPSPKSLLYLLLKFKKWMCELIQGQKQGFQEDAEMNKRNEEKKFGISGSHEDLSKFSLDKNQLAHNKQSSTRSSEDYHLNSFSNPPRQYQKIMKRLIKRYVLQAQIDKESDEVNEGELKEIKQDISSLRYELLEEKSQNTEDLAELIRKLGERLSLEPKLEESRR
TRPC6 inhibitor = blocks the mouse TRPC6 cation channel; Q61143; HEK293-TRPC6, membrane potential dye, ACh-evoked depolarization; hits give low values; B-score at 10 µM; hit rate 1.1% among 310,000; AID 2553;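 active means B-score under library mean minus 3 SD, initial fluorescence not abnormally high, positive integrated signal ratio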;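 further: B-score derived from integrated fluorescence ratio over the kinetic read; more negative B-score means stronger inhibition of depolarization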
TRPC4 act = activators of mouse TRPC4 channel | Q9QUQ5 | HEK293 TRPC4beta/mu-opioid, Fluo4 calcium fluorescence; hits give high values | B-score at 10 µM | hit rate 0.49% among 310,000 | AID 2237;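 active means B-score above 5 SD of library B-scores, and initial fluorescence ratio not above library mean plus 5 SD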;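 further: positive B-score marks a calcium rise read as TRPC4 activation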
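Material: TRPC4beta and mu-opioid receptor HEK293 stable cells | Incubation: 45 min room-temperature Fluo4 loading, 110 s read | Detection: Kinetic Fluo4 calcium fluorescence | Measure: Integrated baseline-normalised fluorescence ratio, converted to per-well B score | Benchmarks: Low control buffer alone, high control maximal DAMGO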
Kir21 block = Kir2.1 (mouse) channel inhibition | P35561 | HEK293-Kir2.1, FluxOR thallium flux fluorescence; hits give low values | B-score at 10 µM | hit rate 0.85% among 310,000;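 active means fluorescence ratio B-score at or below minus 3 SD of library scores, with starting-brightness B-score within 2 SD, cut at about -4.2 in these data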;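 further: channel flux triggered by added potassium and thallium sulfate stimulus; B-score of peak minus minimum fluorescence over baseline after thallium stimulus; more negative B-score means stronger Kir2.1 block with less thallium influx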
TRPC4 PAM = allosteric potentiators of mouse TRPC4 channel; HEK293 TRPC4beta/mu-opioid, DAMGO EC20, Fluo-4 Ca2+ flux; hits give high values; B-score at 10 µM; hit rate 0.42% among 310,000;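 active means B-score of calcium response area above 5 SD of library B-scores, with initial fluorescence ratio within 5 SD of library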;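 further: B-score of integrated fluorescence ratio over time as area under calcium response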
Numbers without * were called inactive.

Results for CCc1ccccc1NC(=O)CN1CCN(CC(=O)Nc2cc(C)ccc2OC)CC1 ?
TRPC4 inh: inactive; TRPC6 act: inactive; TRPC6 inhibitor: inactive; TRPC4 act: inactive; Kir21 block: -0.82; TRPC4 PAM: inactive

What do the screens show for `COc1ccc(Cl)cc1NC(=O)C1CCCN(c2ncnc3c2nc2n3CCCCC2)C1` (configuration not stated)?
TRPC4 inh: inactive; TRPC6 act: inactive; TRPC6 inhibitor: inactive; TRPC4 act: inactive; Kir21 block: -0.67; TRPC4 PAM: inactive

What do the screens show for `C=CCOc1ccc(/C=C2\SC(=S)N(NS(=O)(=O)c3ccc(C)cc3)C2=O)cc1`?
TRPC4 inh: inactive; TRPC6 act: inactive; TRPC6 inhibitor: inactive; TRPC4 act: inactive; Kir21 block: -1.3; TRPC4 PAM: 12*

Results for N#C/C(=C\c1cccc(O)c1)C(=O)N1CCCCC1 ?
TRPC4 inh: inactive; TRPC6 act: inactive; TRPC6 inhibitor: inactive; TRPC4 act: inactive; Kir21 block: 1.7; TRPC4 PAM: inactive

Results for CCOC(=O)c1c(N2C(=O)Nc3ccccc3N2O)sc2c1CCCCC2 ?
TRPC4 inh: inactive; TRPC6 act: inactive; TRPC6 inhibitor: inactive; TRPC4 act: inactive; Kir21 block: -0.01; TRPC4 PAM: inactive

Results for N#CCSc1nnc2sc3ccccc3n12 ?
TRPC4 inh: inactive; TRPC6 act: inactive; TRPC6 inhibitor: inactive; TRPC4 act: inactive; Kir21 block: -1.1; TRPC4 PAM: inactive

What do the screens show for `C/C(N)=C(/C#N)C(=O)COC(=O)CC12CC3CC(CC(C3)C1)C2`?
TRPC4 inh: -7*; TRPC6 act: inactive; TRPC6 inhibitor: inactive; TRPC4 act: inactive; Kir21 block: -0.57; TRPC4 PAM: inactive

How did Cc1sc2ncnc(NCC(c3ccccc3)N(C)C)c2c1C (configuration not stated) do in these assays?
TRPC4 inh: inactive; TRPC6 act: inactive; TRPC6 inhibitor: inactive; TRPC4 act: 218*; Kir21 block: 0.99; TRPC4 PAM: inactive

What do the screens show for `N#C/C(=C\c1ccco1)C(=O)NCC1CCCO1` (configuration not stated)?
TRPC4 inh: inactive; TRPC6 act: inactive; TRPC6 inhibitor: inactive; TRPC4 act: inactive; Kir21 block: -0.52; TRPC4 PAM: inactive

What do the screens show for `O=C(Oc1ccc(Br)cc1C(=S)N1CCOCC1)c1ccc(F)cc1`?
TRPC4 inh: inactive; TRPC6 act: inactive; TRPC6 inhibitor: inactive; TRPC4 act: inactive; Kir21 block: -0.56; TRPC4 PAM: inactive

What do the screens show for `Cc1oc(-c2ccccc2)nc1Cn1cccc1C1=NC(c2ccccc2)CO1` (configuration not stated)?
TRPC4 inh: inactive; TRPC6 act: inactive; TRPC6 inhibitor: inactive; TRPC4 act: inactive; Kir21 block: -1; TRPC4 PAM: inactive

How did CC(C)c1ccccc1OCCCCCN1CCOCC1 do in these assays?
TRPC4 inh: inactive; TRPC6 act: inactive; TRPC6 inhibitor: inactive; TRPC4 act: inactive; Kir21 block: -3.1; TRPC4 PAM: 13*

Results for CN(Cc1ccccc1O)CC1CCCN(CCc2ccc(Cl)cc2)C1 (configuration not stated) ?
TRPC4 inh: inactive; TRPC6 act: inactive; TRPC6 inhibitor: inactive; TRPC4 act: inactive; Kir21 block: -15*; TRPC4 PAM: inactive

Results for O=C1C=CC(=O)N1CCNc1ncc(C(F)(F)F)cc1Cl ?
TRPC4 inh: inactive; TRPC6 act: inactive; TRPC6 inhibitor: inactive; TRPC4 act: inactive; Kir21 block: -5.7*; TRPC4 PAM: inactive

What do the screens show for `CCCCN(C)CCC(=O)Nc1ccc2c(c1)CCC2`?
TRPC4 inh: inactive; TRPC6 act: inactive; TRPC6 inhibitor: inactive; TRPC4 act: 63*; Kir21 block: -0.26; TRPC4 PAM: inactive

Results for CC(C)CN1C(=O)/C(=C(/C#N)C(=O)NC2CCCCC2)c2ccccc21 ?
TRPC4 inh: inactive; TRPC6 act: inactive; TRPC6 inhibitor: inactive; TRPC4 act: inactive; Kir21 block: 0.09; TRPC4 PAM: inactive

What do the screens show for `CC(C)n1c(SCC(=O)N2c3ccccc3Sc3ccccc32)nc2c1c(=O)n(C)c(=O)n2C`?
TRPC4 inh: inactive; TRPC6 act: inactive; TRPC6 inhibitor: inactive; TRPC4 act: inactive; Kir21 block: 0.93; TRPC4 PAM: 17*

Results for COCCN(CCOC)S(=O)(=O)c1ccc(C(=O)Nc2ccc([N+](=O)[O-])cc2OC)cc1 ?
TRPC4 inh: inactive; TRPC6 act: inactive; TRPC6 inhibitor: inactive; TRPC4 act: inactive; Kir21 block: -0.02; TRPC4 PAM: inactive

What do the screens show for `O=[N+]([O-])c1cccc(/C=N/Nc2nc(NCc3ccccc3)nc(N3CCOCC3)n2)c1O`?
TRPC4 inh: inactive; TRPC6 act: inactive; TRPC6 inhibitor: inactive; TRPC4 act: 53*; Kir21 block: -0.01; TRPC4 PAM: inactive

What do the screens show for `COc1cccc(C(C[N+](=O)[O-])c2c(C)[nH]n(-c3ccccc3)c2=O)c1` (configuration not stated)?
TRPC4 inh: inactive; TRPC6 act: inactive; TRPC6 inhibitor: inactive; TRPC4 act: inactive; Kir21 block: -13*; TRPC4 PAM: inactive

What do the screens show for `CCOc1c(Br)cc(CNCc2cccs2)cc1OC`?
TRPC4 inh: inactive; TRPC6 act: inactive; TRPC6 inhibitor: inactive; TRPC4 act: inactive; Kir21 block: -1.9; TRPC4 PAM: inactive

Results for NNc1ccc(Cc2ccc(Cl)cc2Cl)nn1 ?
TRPC4 inh: inactive; TRPC6 act: inactive; TRPC6 inhibitor: inactive; TRPC4 act: inactive; Kir21 block: 1.1; TRPC4 PAM: 15*

How did OCc1cccc[n+]1Cc1ccccc1 do in these assays?
TRPC4 inh: inactive; TRPC6 act: inactive; TRPC6 inhibitor: inactive; TRPC4 act: inactive; Kir21 block: 0.12; TRPC4 PAM: inactive

Results for Cc1ccc(NC(=O)CNc2ccccc2CN(C)C2CCCCC2)cc1 ?
TRPC4 inh: -6*; TRPC6 act: inactive; TRPC6 inhibitor: inactive; TRPC4 act: inactive; Kir21 block: -2.1; TRPC4 PAM: inactive

What do the screens show for `CCN(CC(=O)NCc1ccc(Cl)cc1)C(=O)c1cc(OC)cc(OC)c1`?
TRPC4 inh: inactive; TRPC6 act: inactive; TRPC6 inhibitor: inactive; TRPC4 act: inactive; Kir21 block: -2.3; TRPC4 PAM: inactive

How did Cc1ccc(SCc2c(C#N)c3ccccc3n2C)cc1 do in these assays?
TRPC4 inh: inactive; TRPC6 act: inactive; TRPC6 inhibitor: inactive; TRPC4 act: inactive; Kir21 block: -6.6*; TRPC4 PAM: inactive

Results for COc1ccccc1C1c2ccc3ccccc3c2Oc2ncn(CCN(C)C)c(=N)c21 (configuration not stated) ?
TRPC4 inh: inactive; TRPC6 act: inactive; TRPC6 inhibitor: inactive; TRPC4 act: inactive; Kir21 block: -5.2*; TRPC4 PAM: inactive
